Source: PubChem BioAssay
Only some compounds are listed: those with a hit (about 2.8% of all), similar ones and a draw of the others.
CAL PDZ FP-1 – untagged CAL PDZ binding inhibitors, primary screen, biochemical, fluorescence polarization, HTS; purified CAL PDZ, TMR-peptide fluorescence polarization, 1 h; inhibition, % at 24.9 µM; 0.92% of 300,000 active; AID 602252, 2012;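 active = mean inhibition of at least 30% with at least half of replicates also reaching 30%; inconclusive = no clear call, values can overlap the other calls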
SR-BI DiI-HDL act – activators of SR-BI mediated DiI-HDL uptake, primary screen, ldlA[mSR-BI] CHO cells, DiI fluorescence; 3 h; 100 = double the neutral-control signal; 0.096% of 320,000 active; activation, % at 12.5 µM; AID 504775, 2011;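 active = mean replicate activation of at least 60% and every replicate at or above 60%; inconclusive = mean or all-replicate condition met, but not both; inactive = mean below 60% and not all replicates reaching 60%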
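Test system: SR-BI-overexpressing, LDLR-lacking CHO cells; Also added: labelled HDL, 10 µg/mL; Measured by: bottom-read cell fluorescence after medium removal, ex 550/em 595 nm; Timing: 3 h uptake period with compound, 37 °C; Buffer or medium: F12, 0.5% BSA, 25 mM HEPES; Doses: single compound concentration, delivered by pin transfer.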
SR-BI HDL uptake – inhibitors of SR-BI mediated HDL lipid uptake, primary screen, ldlA[mSR-BI] cells, fluorescence, single point; ldlA[mSR-BI] CHO cells, DiI-HDL uptake fluorescence, 3 h; inhibition, % at 12.5 µM; 0.96% of 320,000 active; AID 488896, 2010;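 active = mean replicate inhibition of at least 70% and a set share of replicates each scoring 70 or more; inconclusive = meets just one of the two criteria; inactive = fails both criteria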
dFosB act – activators of delta FosB homodimer, primary screen, biochemical, fluorescence polarization, TAMRA-CDK5 oligo, single point; 0.99% of 340,000 active; Protein FosB (Mus musculus), P13346; activation, % at 25 µM; purified delta FosB; percent of positive-control signal above neutral wells;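 active = mean activation above about 17%, with every replicate also reaching it, limit read from the data, passing the limit was not always enough; inconclusive = only one of the two conditions met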
Target sequence (P13346 whole entry, looked up): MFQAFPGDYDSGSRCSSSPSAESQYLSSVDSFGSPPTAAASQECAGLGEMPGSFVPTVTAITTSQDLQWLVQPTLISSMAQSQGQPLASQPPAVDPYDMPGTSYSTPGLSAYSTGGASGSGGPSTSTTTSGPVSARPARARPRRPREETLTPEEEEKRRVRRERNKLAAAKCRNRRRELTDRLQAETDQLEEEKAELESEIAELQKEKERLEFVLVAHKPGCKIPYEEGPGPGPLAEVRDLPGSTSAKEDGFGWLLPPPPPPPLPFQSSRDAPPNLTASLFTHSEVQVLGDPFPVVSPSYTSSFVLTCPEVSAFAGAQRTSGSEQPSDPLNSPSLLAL
CAL PDZ FP-2 – CAL PDZ peptide-binding inhibitors, primary screen, biochemical, fluorescence polarization, Cer-tagged CAL PDZ, HTS | AID 504414, 2011 | 0.02% of 330,000 active | Golgi-associated PDZ and coiled-coil motif-containing protein (Homo sapiens), Q9HD26 | inhibition, % at 20 µM | purified CAL PDZ, TMR-peptide fluorescence polarization, 1 h;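 active = highest replicate inhibition of at least 40%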
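Material: tagged CAL PDZ domain; buffer or medium: 25 mM sodium phosphate pH 7.4, 150 mM NaCl, TCEP, IgG, Thesit; compound dosing: single point, 20 µM; schedule: 1 h incubation at room temperature before polarization reading; measured by: FP readout, S and P plane fluorescence; read-out basis: percent inhibition from loss of millipolarization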
DiI quench – DiI fluorescence quenching in cell-free counter-screen. shares compounds with SR-BI HDL uptake. cell-free DiI-HDL fluorescence quenching, 30 min. AC50, µM (series often up to 35 µM). 20% of 470 active. AID 540326;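 active = quenching, a falling signal, with AC50 below a set limit tied to the top valid dose, actives reach about 32 µM in these data; inconclusive = no clear call, values can overlap the other calls; inactive = rising signal, and the rest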
Numbers stand for hits; n = inactive; u = inconclusive; x = no result given.

SMILES	CAL PDZ FP-1	SR-BI DiI-HDL act	SR-BI HDL uptake	dFosB act	CAL PDZ FP-2	DiI quench
CC12CCC(=O)N1C(C(=O)NNC(=O)c1ccc(Br)cc1)CS2 (stereo not drawn)	n	n	n	n	n	x
COc1ccc(-n2nc(C(=O)NCC(=O)N3CCN(c4cccc(Cl)c4)CC3)c3ccccc3c2=O)c(OC)c1	x	x	x	n	n	x
COc1ccc2[nH]c3c(c2c1)CCN1C(=O)C(CC(=O)NCC24CC5CC(CC(C5)C2)C4)C[C@H](C(=O)N(C(C)C)C(C)C)[C@@]31C (stereo partly drawn)	n	n	n	n	n	x
O=C(C[C@H]1C/C=C\CCC(=O)OC[C@H]2CCCN2C1=O)NCCO	n	n	n	n	n	n
CC(=O)N(c1ccccc1)C(C(=O)c1ccccc1)c1ccccc1 (stereo not drawn)	n	n	n	n	n	x
O=C(Cn1c(O)c(/C=C2\C=Nc3ccccc32)sc1=O)N1CCOCC1	x	n	n	n	n	x
Cc1cccc(NC(=O)c2cc(-c3cc(Cl)ccc3O)n[nH]2)c1	n	n	n	n	n	x
CCn1nc(C)c(CN2CCc3c([nH]c4ccccc34)C2c2ccc(F)c(OC)c2)c1C (stereo not drawn)	n	n	82	n	n	n
COc1ccc(NC(=O)C2CCN(C(=O)c3ccc(OC)cc3)CC2)cc1	n	n	115	n	n	n
Cc1cc([N+](=O)[O-])nn1Cc1noc(C(=O)NCCc2ccccn2)n1	n	x	x	n	n	x
CC(C)OC(=O)c1cccc(C(=O)Nc2cccc(NC(=O)c3cccc(C(=O)OC(C)C)n3)n2)n1	n	n	72	n	n	n
CCc1c(C)nc(SCC(=O)N2CCN(c3ccccc3OC)CC2)[nH]c1=O	n	n	n	n	n	x
CCc1sc(N2C(=O)C3C4CCC(C4=C(C)C)C3C2=O)nc1-c1ccccc1 (stereo not drawn)	n	n	84	n	n	n
O=c1onc(-c2ccccc2Cl)n1-c1ccccc1Cl	n	x	x	n	n	x
CCN1CCSc2ccc(C(=O)NCc3ccccc3C)cc21	x	n	n	n	n	x
Cc1sc(NC(=O)Cc2ccc3c(c2)OCO3)nc1-c1ccc2c(c1)CCN2C(=O)c1cccc(F)c1	n	n	76.7	n	n	n
CN(C(=O)c1ccc(N2CCCCC2)c([N+](=O)[O-])c1)C1(C)CCS(=O)(=O)C1 (stereo not drawn)	n	n	n	n	n	x
O=C(NCN1C(=O)C2C3C=CC(C3)C2C1=O)OC1CCCCC1 (stereo not drawn)	n	n	83	n	n	n
CC[C@H](C)[C@H](NC(=O)c1ccc(Cl)cc1)C(=O)OCC(=O)c1ccc2c(c1)NC(=O)CO2	n	n	86.5	n	x	n
Cc1c(C(=O)CN2CCCC(C)(C)C2)c2ccccc2n1C	n	n	76	n	n	n
Cc1cc(C(=O)COC(=O)COc2ccc(C#N)cc2)c(C)n1C1CC1	n	n	n	n	n	x
CCCCOc1ccc(C(=O)NCC(=O)NCc2ccncc2)cc1	n	n	n	n	n	x
O=C(CN1CCN(c2cccc(Cl)c2)CC1)NC1CCCc2ccccc21 (stereo not drawn)	n	n	n	n	n	x
COc1ccc(CN2CCN(C(=O)c3ccc(S(=O)(=O)NCc4ccco4)cc3)CC2)cc1	n	n	93.3	n	n	n
O=C(NCc1ccccn1)Nc1cccc(Cl)c1Cl	n	x	n	n	n	x
SMILES	CAL PDZ FP-1	SR-BI DiI-HDL act	SR-BI HDL uptake	dFosB act	CAL PDZ FP-2	DiI quench
CC(C)C(=O)Nc1nc(-c2ccc3c(c2)CCN3C(=O)C2CC2)cs1	n	n	89	n	n	n
CN(Cc1cc(Cl)cc(Cl)c1O)Cc1c(O)ccc2ccccc12	n	n	103	n	n	1.9µM
O=C(Nc1nc(-c2ccccn2)cs1)c1ccc(-c2ccccc2F)o1	n	n	n	n	n	n
COc1ccc(/C(C)=N/NC(=O)c2ccncc2)cc1	n	n	n	n	n	x
O=C1C2C3C=CC(C3)C2C(=O)N1c1cccc(N2C(=O)C3C4C=CC(C4)C3C2=O)n1 (stereo not drawn)	n	n	n	n	n	n
O=C(c1ccc(S(=O)(=O)NCc2ccco2)cc1)N1CCN(Cc2ccccc2F)CC1	x	n	n	n	n	n
CC(=O)Oc1ccccc1C(=O)Nc1ccccc1C(=O)N1CCCCC1	n	n	n	n	n	x
COc1ccc2c(c1)OC[C@H]1[C@H]2N2C(=O)c3cc(Cl)ccc3NC(=O)[C@@]2(C)[C@H]1c1ccccc1	n	n	71.8	n	n	n
COCc1cc(=O)oc2cc(NC(=O)c3ccc(C(C)(C)C)cc3)ccc12	n	n	u	n	n	n
COc1ccc([C@H]2/C=C\CN(S(=O)(=O)c3ccc4ccccc4c3)[C@@H](C)C(=O)N2Cc2ccc(F)cc2)cc1	n	n	72.0	n	n	n
Cc1cc(C(=O)COC(=O)c2ccc(Cl)c(S(N)(=O)=O)c2)c(C)n1C1CC1	41	n	75	n	n	n
COc1ccc(NC(=O)c2ccc(COc3ccccc3OC)o2)cc1OC	n	x	x	n	n	x
O=C(CN1CCN(CC(=O)Nc2ccc3c(c2)OC2(CCCCC2)O3)CC1)Nc1cccc(F)c1	n	n	n	n	n	n
CCNC(=O)c1c(NC(=O)c2cc(-c3cc(C)cc(C)c3O)n[nH]2)sc2c1CCCC2	n	n	u	n	n	n
CC(=O)NCCC1CCN(C(=O)c2cc(COc3ccc(C)nc3)on2)CC1	n	n	76	n	n	n
Cc1c(Nc2nc3ccccc3nc2N2CCN(c3ccccc3)CC2)c(=O)n(-c2ccccc2)n1C	n	n	u	n	n	n
Nc1cc(=O)[nH]c(SCC(=O)Nc2cc(S(=O)(=O)N3CCOCC3)ccc2Cl)n1	n	n	n	n	n	x
CN(CC(=O)NC1CCN(Cc2ccccc2)CC1)S(=O)(=O)c1ccc(Br)s1	n	n	n	n	n	x
COc1c(C)cc(C(=O)C2CCCN(C(=O)c3ccc4cc[nH]c4c3)C2)cc1C (stereo not drawn)	n	n	n	n	n	x
O=C1CC2(CCN(C(=O)c3ccccc3[N+](=O)[O-])CC2)Oc2ccccc21	n	n	n	n	n	x
CCOCc1nnc(NC(=O)c2c(-c3ccccc3)noc2C)s1	n	n	n	n	n	x
CCCCC(=O)Nc1cccc(NC(=O)c2ccccc2Br)c1	n	n	73.7	n	n	n
O=C(CCC(=O)Nc1ccc(Br)cc1)N/N=C/c1ccc(O)cc1	n	n	n	n	n	x
